This is a sample that favours compounds with a hit; in the whole collection about 4.9% have one here.
STAT3 activator: increases IL-6 driven STAT3 reporter signal; U3A cells, IL-6 STAT3-luciferase reporter, luminescence; 100% = signal with IL-6 EC80 alone; activation (% of control), % at 5.6 µM; actives 0.91% (n = 190,000); AID 871;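 active = activation above the screen-wide mean of compound activation plus 3 SD, cut at about 130% in these data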;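 also: 0% = background luminescence of wells with medium and substrate only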
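Material: STAT1-lacking human U3A cells, STAT3 luciferase reporter | Benchmarks: IL-6-only wells as 100% reference | Probe or stimulus: IL-6 (33 ng/mL) | Timing: Compound 1 h, then IL-6 6 h at 37 °C | Detection: Luminescence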
NF-kB neuron act: raises NF-kB expression in human neuronal cells; NF-kB reporter expression; active compounds read high; fold change at 12.5 µM; actives 1.6% (n = 190,000); AID 1239; in the data active = fold change above about 3.3
STAT1 inh: inhibitors of IFN-gamma induced STAT1 signaling. NIH 3T3 STAT1-luciferase reporter, luminescence. inhibition, % at 5.5 µM. actives 0.35% (n = 200,000). AID 920;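 active = inhibition above a set limit, the mean inhibition across all tested compounds plus 3 SD, cut at about 34% in these data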;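 also: 0% = IFN-gamma with DMSO and 100% = IFN-gamma with 300 µM nifuroxazide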
APP 5'UTR act: APP 5'UTR luciferase reporter activation | SH-SY5Y APP 5'UTR luciferase reporter, luminescence; zero percent = DMSO vehicle wells | activation, % at 2 µM | actives 1% (n = 190,000) | AID 1276;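 active = activation above a set limit, based on mean plus 3 SD of controls, cut at about 140% in these data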
STAT1 act: activators of IFN-gamma induced STAT1 signaling. NIH 3T3 STAT1-luciferase reporter, luminescence; 100% = IFN-gamma alone, no compound. activation (% of control), % at 5.5 µM. actives 2.6% (n = 200,000). AID 932;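 active = activation above the screen-wide mean activation plus 3 SD, cut at about 130% in these data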;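 also: raw ratio to IFN-gamma control signal so 100% means no change and 0% no light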
STAT3 inh-1: reduces IL-6 driven STAT3 reporter signal. actives 0.89% (n = 190,000). U3A cells, IL-6 STAT3-luciferase reporter, luminescence; host cell line lacks STAT1. AID 862. inhibition, % at 5.5 µM;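 active = inhibition above the mean inhibition across all screened compounds plus 3 SD, cut at about 44% in these data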;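 also: 0% = DMSO only wells and 100% = 100 µM nifuroxazide control wells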
STAT3 inh-2: STAT3 inhibition, confirmation assay. shares compounds with STAT3 inh-1. U3A cells, IL-6 STAT3 luciferase reporter, luminescence; cell line lacks STAT1. inhibition, % at 5.7 µM. actives 45% (n = 1,200). AID 1265;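 active = inhibition above the hit cutoff computed for the primary STAT3 screen, cut at about 44% in these data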;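 also: 0% = IL-6 plus DMSO and 100% = IL-6 plus nifuroxazide control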
NFkB inh STAT3ct: NF-kappaB inhibition in STAT3 inhibitor counter-screen | HEK293T NF-kB luciferase reporter, TNF-alpha induced | actives 36% (n = 1,200) | shares compounds with STAT3 inh-1 | inhibition, % at 5.7 µM;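 active = inhibition above the mean of solvent-only control wells plus 3 SD, cutoff set per campaign, cut at about 13% in these data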;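 also: 0% = TNF-alpha with DMSO and 100% = TNF-alpha with MG high control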
STAT1 inh 2: STAT1 inhibition in STAT3 inhibitor counter-screen; shares compounds with STAT3 inh-1; NIH 3T3 STAT1-luciferase reporter, IFN-gamma induced, luminescence; inhibition, % at 5.7 µM; actives 27% (n = 1,200); AID 1317;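 active = inhibition above the mean plus 3 SD of solvent-only control wells, limit set per screening run, cut at about 16% in these data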;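 also: 0% = DMSO with IFN-gamma and 100% = nifuroxazide control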
* hit, by the source's call; nt = not tested or not shown.

SMILES | STAT3 activator | NF-kB neuron act | STAT1 inh | APP 5'UTR act | STAT1 act | STAT3 inh-1 | STAT3 inh-2 | NFkB inh STAT3ct | STAT1 inh 2
CC(C)CCNC(=O)Cc1csc(-c2ccccc2)n1 | 112 | 1.1 | -4 | -6 | 102 | -13 | nt | nt | nt
Cc1cc(C)n(-c2ccc(C(=O)Nc3ccc(S(=O)(=O)NCc4ccco4)cc3)cc2)n1 | 37 | 0.48 | 11 | -6 | 90 | 75* | 56* | 17* | 19*
CCOc1cc(/C=N/O)ccc1OS(=O)(=O)c1ccc(C)cc1 | 102 | 0.96 | 5 | -7 | 95 | 4 | nt | nt | nt
CC(/C=N\NC(=O)Cn1c(C)nc2ccccc21)=C\c1ccccc1 | 41 | 0.81 | 20 | -8 | 82 | 70* | 69* | 15* | 17*
O=C(O)c1cccc(-c2nnn(Cc3ccccc3Cl)n2)c1 | 44 | 4.2* | 44* | 21 | 67 | 70* | 61* | 37* | 40*
O=C(NCc1ccccc1)c1cccc(COc2ccc3c(c2)CCC3)c1 | 52 | 2.2 | 15 | 105 | 86 | 56* | 45* | 34* | 27*
O=C(CSc1nccc(=O)[nH]1)NCc1ccc(Cl)cc1 | 106 | 1.1 | -3 | 2 | 103 | -1 | nt | nt | nt
COC(=O)Nc1ccc2c(c1)OCO2 | 109 | 1.1 | -9 | 3 | 112 | -8 | nt | nt | nt
c1cncc(CNc2ncnc3sccc23)c1 | 94 | 1.1 | 12 | 3 | 90 | 8 | nt | nt | nt
Cc1ccc(NC(=O)COc2ccccc2[N+](=O)[O-])nc1 | 60 | 5.5* | 5 | 31 | 95 | 51* | 18 | -25 | -95
CCC(=O)N1CCc2cc(S(=O)(=O)CCC(=O)Nc3cccc(C)n3)ccc21 | 104 | 1.2 | -1 | 5 | 98 | 1 | nt | nt | nt
CN=c1scc(-c2ccccc2Br)n1/N=C/c1ccc[nH]1 | 56 | 1.2 | 16 | 174* | 84 | 58* | 19 | -15 | -103
CCc1nnc(NC(=O)c2ccc(OC)cc2OC)s1 | 57 | 2.2 | -47 | 111 | 143* | 49* | 13 | -28 | -118
Cc1ccc2c(COC(=O)C3=COCCO3)cc(=O)oc2c1 | 68 | 3 | -36 | 50 | 132* | 44* | -3 | -34 | -81
CCc1ccc(NC(=O)c2cc(C(C)C)on2)cc1 | 65 | 8* | -23 | 137* | 121 | 48* | 9 | -36 | -105
Clc1ccc(C[n+]2cc(-c3ccccc3)n3c2CCC3)cc1Cl | 75 | 0.73 | 16 | -14 | 86 | 32 | nt | nt | nt
Nc1ccc(C(=O)Nc2nc3ccccc3s2)cc1 | 62 | 3.9* | -28 | 160* | 125 | 51* | 2 | -40 | -173
CN(C)c1nnnn1-c1ccc(OC(F)(F)F)cc1 | 99 | 1.1 | -9 | -2 | 107 | 5 | nt | nt | nt
C=C(C)C1CC=C(C)/C(=N/NC(=O)COc2ccccc2Cl)C1 (stereo not drawn) | 96 | 0.75 | -3 | 2 | 102 | 3 | nt | nt | nt
CCCCCNCc1cccc(Br)c1 | 98 | 1.1 | 16 | 6 | 86 | 8 | nt | nt | nt
O=C1c2ccccc2NC2(CCCC2)N1O | 105 | 0.99 | 3 | 11 | 97 | 2 | nt | nt | nt
NC(=O)c1ccccc1N/C=C/C(=O)c1ccccc1 | 61 | 5.5* | 9 | 132 | 91 | 49* | 17 | -23 | -132
Cc1sc(NC(=O)c2ccco2)c(C(c2cccnc2)N2CCC(C)CC2)c1C (stereo not drawn) | 45 | 0.91 | 9 | -9 | 92 | 68* | 67* | 16* | -1
NC(=S)n1[nH]c(-c2ccc([N+](=O)[O-])cc2)c(N=Nc2ccc(Cl)cc2)c1=O | 51 | 0.57 | 27 | -30 | 73 | 61* | 54* | 14* | 37*
COc1ccc(C2SCC(=O)N2CCc2ccc(OC)c(OC)c2)cc1 (stereo not drawn) | 64 | 0.79 | 28 | -10 | 73 | 45* | 43* | 15* | 16*
SMILES | STAT3 activator | NF-kB neuron act | STAT1 inh | APP 5'UTR act | STAT1 act | STAT3 inh-1 | STAT3 inh-2 | NFkB inh STAT3ct | STAT1 inh 2
COc1ccccc1CNC(=O)c1ccc(OC(F)F)c(OC)c1 | 106 | 1.1 | -2 | 16 | 102 | -12 | nt | nt | nt
O=C(COc1ccc2ccccc2c1)Nc1ccncc1 | 63 | 1.1 | 3 | -2 | 95 | 45* | 44* | -8 | -3
COc1ccc(N=C/C=C2\C=C(c3ccccc3)OC(C)(C)O2)cc1 | 63 | 1.5 | 16 | 4 | 86 | 48* | 8 | 5 | 7
COc1ccc(/C=N/NC(=S)Nc2cccc(C(=O)O)c2)cc1 | 36 | 1.5 | 29 | 29 | 72 | 78* | 52* | 6 | -5
COc1cccc2c1OC[C@@H](CO)[C@H]2N(C)C(=O)Nc1ccc(Cl)cc1Cl | 68 | 0.71 | 12 | nt | 89 | 44* | 31 | 3 | 17*
COc1ccc2c(c1)O[C@@H](c1cccc(C(F)(F)F)c1)[C@H](OC(=O)NCCc1ccc(OC)c(OC)c1)C2=O | 102 | 0.86 | 2 | 9 | 98 | -6 | nt | nt | nt
COc1ccc(-c2noc(CCCC(=O)N3CCOCC3)n2)cc1 | 100 | nt | 6 | -12 | 93 | 5 | nt | nt | nt
CC1CCN(S(=O)(=O)c2ccc3c(c2)oc(=O)n3CC(=O)NCc2ccc3c(c2)OCO3)CC1 | 68 | 1 | 12 | -5 | 89 | 44* | 38 | 10 | 17*
COc1cccc(N(C(=O)CCl)C(C(=O)NCCc2ccccc2)c2cccs2)c1 (stereo not drawn) | 47 | 0.12 | 18 | -4 | 84 | 63* | 95* | 22* | 25*
CCN(CC)S(=O)(=O)c1ccc(C(=O)NCc2n[nH]c(=S)n2-c2ccc(Cl)c(Cl)c2)cc1 | 98 | 1.3 | 8 | -3 | 94 | 8 | nt | nt | nt
CCCc1ccc(-c2ccc(/C=C/C(=O)O)cc2)nc1 | 20 | 3.1 | -24 | -46 | 122 | 96* | 94* | 69* | -35
CCCCC(O)(CCCC)C(=O)NN(C(=O)OCC)c1ccccc1 | 99 | 1.1 | -3 | 12 | 102 | -4 | nt | nt | nt
CC1CC(C)(C)Nc2ccc(OC(=O)c3ccco3)cc21 (stereo not drawn) | 53 | 2.2 | 20 | -30 | 82 | 62* | 31 | 25* | 11
Cc1ccsc1/C=C/c1ccc2ccccc2n1 | 69 | 5* | 16 | 177* | 86 | 46* | 46* | 20* | 7

High-throughput results: PubChem, several laboratories
